Assays:
SW-620 [1] = test: Growth inhibition of human SW620 cells by MTT assay; assay type: functional
Outline: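 MTT viability assay: 3×10³ cells/well were pre-incubated for 24 h, then exposed to 0, 12.5, 25, 50, 100 or 200 μM for 12, 24, 48 or 72 h. MTT was added at 0.5 mg/mL final for 4 h, formazan dissolved in DMSO, and absorbance read at 570 nm. GI₅₀ was taken from growth-inhibition curves; mean ± SD of three independent experiments, each in sextuplicate.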

SW-620 [2] = test: Cell cycle arrest in human SW620 cells assessed as accumulation at S-phase at 25 uM after 48 hrs by propidium iodide staining based flow cytometry (reference value: 43.72%); assay type: functional
SW-620 [3] = test: Cell cycle arrest in human SW620 cells assessed as accumulation at G2-phase at 25 uM after 48 hrs by propidium iodide staining based flow cytometry (reference value: 14.08%); assay type: functional
SW-620 [4] = test: Cell cycle arrest in human SW620 cells assessed as accumulation at G1-phase at 50 uM after 48 hrs by propidium iodide staining based flow cytometry (reference value: 40.56%); assay type: functional
SW-620 [5] = test: Cell cycle arrest in human SW620 cells assessed as accumulation at G1-phase at 75 uM after 48 hrs by propidium iodide staining based flow cytometry (reference value: 40.56%); assay type: functional
SW-620 [6] = test: Down regulation of CDK1 expression in human SW620 cells after 48 hrs by Western blot analysis; assay type: functional, cell-based
Outline: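 HT29 or SW620 cells were treated at 0, 25, 50 and 75 μM for 48 h and lysed in RIPA with protease and phosphatase inhibitors. Protein was quantified by BCA. 50 μg lysate was run on 8–15% SDS-PAGE and transferred to PVDF. Blocking was 5% BSA/TBST for 2 h; primary antibodies were applied overnight at 4 °C, then HRP secondary 1 h at room temperature.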

HT-29 [7] = test: Induction of apoptosis in human HT-29 cells assessed as increase in apoptotic bodies after 48 hrs by Hoechst 33342 staining based fluorescence microscopic analysis; assay type: functional, cell-based
Outline: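 HT29 cells in 24-well plates were treated at 0, 25, 50 or 75 μM for 48 h and fixed 20 min in 4% paraformaldehyde. After Hoechst 33342 staining for 15 min at 37 °C, apoptotic bodies and chromatin condensation were scored by fluorescence microscopy.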

HT-29 [8] = test: Induction of apoptosis in human HT-29 cells assessed as late apoptotic cells at 25 uM after 48 hrs by Annexin-V-FITC/propidium iodide staining based flow cytometry (reference value: 4.1%); assay type: functional
SW-620 [9] = test: Induction of apoptosis in human SW620 cells assessed as early apoptotic cells at 50 uM after 48 hrs by Annexin-V-FITC/propidium iodide staining based flow cytometry (reference value: 0.4%); assay type: functional
SW-620 [10] = test: Induction of apoptosis in human SW620 cells assessed as reduction in BCL2 expression after 48 hrs by Western blot analysis; assay type: functional, cell-based
[11] = target: RAC-alpha serine/threonine-protein kinase (Homo sapiens, UniProt P31749); test: Inhibition of human AKT1 expressed in bacterial expression system assessed as residual activity at 5 uM by KINOMEscan assay relative to control
RAC-alpha serine/threonine-protein kinase, sequence (P31749 whole entry, the tested form may be a part): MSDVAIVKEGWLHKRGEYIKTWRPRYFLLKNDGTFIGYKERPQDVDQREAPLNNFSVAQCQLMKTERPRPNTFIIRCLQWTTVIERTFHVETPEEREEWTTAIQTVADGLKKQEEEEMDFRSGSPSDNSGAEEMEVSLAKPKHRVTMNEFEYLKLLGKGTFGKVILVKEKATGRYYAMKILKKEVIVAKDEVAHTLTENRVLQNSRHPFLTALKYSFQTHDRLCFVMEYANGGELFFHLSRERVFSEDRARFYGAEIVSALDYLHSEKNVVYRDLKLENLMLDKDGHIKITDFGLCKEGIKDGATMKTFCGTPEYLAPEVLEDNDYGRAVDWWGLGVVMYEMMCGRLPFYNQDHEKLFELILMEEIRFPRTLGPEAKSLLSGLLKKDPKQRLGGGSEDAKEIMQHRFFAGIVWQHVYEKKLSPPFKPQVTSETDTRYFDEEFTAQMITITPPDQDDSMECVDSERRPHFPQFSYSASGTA

[12] = target: Bone morphogenetic protein receptor type-2 (Homo sapiens) (UniProt Q13873); test: Inhibition of human BMPR2 (R179 to Q526 residues) expressed in mammalian expression system assessed as residual activity at 5 uM by KINOMEscan assay relative to control
[13] = target: Dual specificity tyrosine-phosphorylation-regulated kinase 1B (Homo sapiens, UniProt Q9Y463); test: Inhibition of full length human DYRK1B (M1 to S629 residues) expressed in bacterial expression system assessed as residual activity at 5 uM by KINOMEscan assay relative to control
Dual specificity tyrosine-phosphorylation-regulated kinase 1B, sequence (Q9Y463 whole entry, looked up, the tested form may be a part): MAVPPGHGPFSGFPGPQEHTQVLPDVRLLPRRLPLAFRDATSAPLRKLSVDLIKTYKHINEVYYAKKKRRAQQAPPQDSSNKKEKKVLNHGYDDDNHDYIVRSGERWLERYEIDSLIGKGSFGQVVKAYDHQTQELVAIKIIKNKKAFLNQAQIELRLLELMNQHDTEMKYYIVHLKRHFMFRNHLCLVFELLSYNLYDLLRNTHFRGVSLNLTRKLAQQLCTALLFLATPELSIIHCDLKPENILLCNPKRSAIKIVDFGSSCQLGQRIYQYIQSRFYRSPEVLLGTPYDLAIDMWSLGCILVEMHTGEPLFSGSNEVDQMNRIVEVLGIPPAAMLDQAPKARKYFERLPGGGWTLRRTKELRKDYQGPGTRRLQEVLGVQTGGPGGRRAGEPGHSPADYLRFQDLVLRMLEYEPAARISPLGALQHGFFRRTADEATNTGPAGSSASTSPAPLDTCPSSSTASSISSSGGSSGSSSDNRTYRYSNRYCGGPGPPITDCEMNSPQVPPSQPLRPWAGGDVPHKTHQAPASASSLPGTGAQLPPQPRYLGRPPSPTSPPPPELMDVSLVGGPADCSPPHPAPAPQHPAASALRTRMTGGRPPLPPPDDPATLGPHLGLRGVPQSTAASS

[14] = target: Mitogen-activated protein kinase 3 (Homo sapiens, UniProt P27361); test: Inhibition of full length human ERK1 (M1 to P379 residues) expressed in bacterial expression system assessed as residual activity at 5 uM by KINOMEscan assay relative to control
[15] = target: Receptor-type tyrosine-protein kinase FLT3 (Homo sapiens) (UniProt P36888); test: Inhibition of human FLT3 (V592 to Y969 residues) expressed in bacterial expression system assessed as residual activity at 5 uM by KINOMEscan assay relative to control
[16] = target: Hepatocyte growth factor receptor (Homo sapiens, UniProt P08581); test: Inhibition of human MET (D1010 to S1367 residues) expressed in bacterial expression system assessed as residual activity at 5 uM by KINOMEscan assay relative to control
Hepatocyte growth factor receptor, sequence (P08581 whole entry, the tested form may be a part): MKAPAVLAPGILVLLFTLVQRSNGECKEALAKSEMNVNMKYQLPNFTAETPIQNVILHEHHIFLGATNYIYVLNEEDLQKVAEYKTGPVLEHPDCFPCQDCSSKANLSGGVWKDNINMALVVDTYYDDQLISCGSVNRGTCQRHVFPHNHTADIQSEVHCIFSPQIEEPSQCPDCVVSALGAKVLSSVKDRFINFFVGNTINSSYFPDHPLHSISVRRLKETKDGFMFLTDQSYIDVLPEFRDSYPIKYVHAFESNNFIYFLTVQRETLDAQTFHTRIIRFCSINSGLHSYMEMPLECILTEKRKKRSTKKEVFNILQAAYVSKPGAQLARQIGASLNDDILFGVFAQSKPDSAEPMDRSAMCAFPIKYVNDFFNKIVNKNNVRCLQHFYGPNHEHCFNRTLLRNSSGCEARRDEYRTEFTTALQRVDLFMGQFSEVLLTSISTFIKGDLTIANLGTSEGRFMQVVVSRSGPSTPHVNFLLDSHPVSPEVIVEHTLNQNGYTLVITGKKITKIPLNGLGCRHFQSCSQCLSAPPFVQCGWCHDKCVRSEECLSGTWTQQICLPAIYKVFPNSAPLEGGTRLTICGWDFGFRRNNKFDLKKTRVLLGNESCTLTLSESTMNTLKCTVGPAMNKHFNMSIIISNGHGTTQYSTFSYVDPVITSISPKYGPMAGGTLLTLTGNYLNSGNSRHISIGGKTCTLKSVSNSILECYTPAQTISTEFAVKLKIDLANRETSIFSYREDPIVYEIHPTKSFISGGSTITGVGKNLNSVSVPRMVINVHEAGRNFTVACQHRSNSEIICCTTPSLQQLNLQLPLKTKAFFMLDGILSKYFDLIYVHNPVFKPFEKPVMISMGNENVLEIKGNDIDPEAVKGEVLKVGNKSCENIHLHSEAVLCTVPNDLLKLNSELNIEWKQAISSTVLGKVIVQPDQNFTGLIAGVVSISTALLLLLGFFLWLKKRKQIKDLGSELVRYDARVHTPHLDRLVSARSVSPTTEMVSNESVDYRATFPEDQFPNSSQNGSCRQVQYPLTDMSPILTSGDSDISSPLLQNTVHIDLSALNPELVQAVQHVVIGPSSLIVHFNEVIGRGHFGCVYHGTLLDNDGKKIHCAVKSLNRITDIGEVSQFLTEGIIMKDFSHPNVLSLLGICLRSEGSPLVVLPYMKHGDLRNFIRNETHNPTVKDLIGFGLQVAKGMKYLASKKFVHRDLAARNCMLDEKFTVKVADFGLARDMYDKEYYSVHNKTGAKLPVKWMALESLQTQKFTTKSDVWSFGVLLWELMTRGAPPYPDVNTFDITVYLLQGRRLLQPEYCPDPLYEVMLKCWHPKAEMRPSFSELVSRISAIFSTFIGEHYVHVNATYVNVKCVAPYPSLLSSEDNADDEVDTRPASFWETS

[17] = target: cAMP-dependent protein kinase catalytic subunit alpha (Homo sapiens, UniProt P17612); test: Inhibition of human PKACalpha (G10 to F351 residues) expressed in bacterial expression system assessed as residual activity at 5 uM by KINOMEscan assay relative to control
[18] = target: Tyrosine-protein kinase ABL1 (Homo sapiens, UniProt P00519, E255K); test: Binding affinity to human phosphorylated ABL1 E255K mutant (S229 to K512 residues) expressed in mammalian expression system by KINOMEscan assay
Tyrosine-protein kinase ABL1 (Homo sapiens, UniProt P00519, E255K), sequence (P00519 whole entry E255K, the tested form may be a part): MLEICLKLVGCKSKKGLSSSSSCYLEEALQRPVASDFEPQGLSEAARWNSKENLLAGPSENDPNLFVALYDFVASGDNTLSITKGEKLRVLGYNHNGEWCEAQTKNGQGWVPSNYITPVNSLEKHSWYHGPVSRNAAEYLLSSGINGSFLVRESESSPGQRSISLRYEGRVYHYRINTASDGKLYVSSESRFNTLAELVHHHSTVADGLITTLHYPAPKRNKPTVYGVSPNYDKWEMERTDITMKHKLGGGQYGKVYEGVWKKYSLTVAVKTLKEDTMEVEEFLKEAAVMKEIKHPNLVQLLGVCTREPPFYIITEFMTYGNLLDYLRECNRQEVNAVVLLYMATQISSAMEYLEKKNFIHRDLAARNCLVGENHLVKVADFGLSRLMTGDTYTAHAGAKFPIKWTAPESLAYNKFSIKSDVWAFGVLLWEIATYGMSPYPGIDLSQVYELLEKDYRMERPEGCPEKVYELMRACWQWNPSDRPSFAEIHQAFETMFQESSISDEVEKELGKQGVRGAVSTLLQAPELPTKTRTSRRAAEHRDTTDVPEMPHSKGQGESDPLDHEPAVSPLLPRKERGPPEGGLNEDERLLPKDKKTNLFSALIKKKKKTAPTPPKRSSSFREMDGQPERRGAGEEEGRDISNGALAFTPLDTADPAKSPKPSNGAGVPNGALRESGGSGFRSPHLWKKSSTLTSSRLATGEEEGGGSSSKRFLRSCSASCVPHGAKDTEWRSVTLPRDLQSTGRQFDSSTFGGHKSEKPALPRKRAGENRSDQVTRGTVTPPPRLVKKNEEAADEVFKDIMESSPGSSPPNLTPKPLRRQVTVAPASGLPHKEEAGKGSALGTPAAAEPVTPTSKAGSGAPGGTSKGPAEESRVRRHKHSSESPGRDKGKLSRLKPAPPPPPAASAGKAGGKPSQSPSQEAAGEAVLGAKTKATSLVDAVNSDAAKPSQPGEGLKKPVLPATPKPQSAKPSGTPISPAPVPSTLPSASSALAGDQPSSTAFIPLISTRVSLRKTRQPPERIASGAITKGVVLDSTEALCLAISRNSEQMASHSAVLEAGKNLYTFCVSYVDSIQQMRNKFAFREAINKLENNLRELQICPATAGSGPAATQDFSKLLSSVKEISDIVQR

[19] = target: Tyrosine-protein kinase ABL1 (Homo sapiens, UniProt P00519); test: Binding affinity to human non-phosphorylated ABL1 (S229 to K512 residues) expressed in mammalian expression system by KINOMEscan assay
Tyrosine-protein kinase ABL1 (Homo sapiens, UniProt P00519), sequence (P00519 whole entry, the tested form may be a part): as the sequence (P00519 whole entry E255K, the tested form may be a part) above, with K255E counted along it

[20] = target: Inhibitor of nuclear factor kappa-B kinase subunit alpha (Homo sapiens, UniProt O15111); test: Binding affinity to full length human IKKalpha (M1 to E745 residues) expressed in mammalian expression system by KINOMEscan assay
Insulin receptor = Insulin receptor (Homo sapiens, UniProt P06213); test: Binding affinity to human INSR (P997 to E1318 residues) expressed in mammalian expression system by KINOMEscan assay
[21] = target: Mast/stem cell growth factor receptor Kit (Homo sapiens, UniProt P10721, D816V); test: Binding affinity to human KIT (I571 to D952 residues) D816V mutant expressed in bacterial expression system by KINOMEscan assay
[22] = target: Dual specificity mitogen-activated protein kinase kinase 1 (Homo sapiens, UniProt Q02750); test: Binding affinity to full length human MEK1 (M1 to V393 residues) expressed in mammalian expression system by KINOMEscan assay
[23] = target: MAP kinase-interacting serine/threonine-protein kinase 2 (Homo sapiens, UniProt Q9HBH9); test: Binding affinity to human MKNK2 (G63 to S388 residues) expressed in mammalian expression system by KINOMEscan assay
[24] = target: Serine/threonine-protein kinase PAK 1 (Homo sapiens, UniProt Q13153); test: Binding affinity to human PAK1 (S149 to H545 residues) expressed in bacterial expression system by KINOMEscan assay
Serine/threonine-protein kinase PAK 1, sequence (Q13153 whole entry, the tested form may be a part): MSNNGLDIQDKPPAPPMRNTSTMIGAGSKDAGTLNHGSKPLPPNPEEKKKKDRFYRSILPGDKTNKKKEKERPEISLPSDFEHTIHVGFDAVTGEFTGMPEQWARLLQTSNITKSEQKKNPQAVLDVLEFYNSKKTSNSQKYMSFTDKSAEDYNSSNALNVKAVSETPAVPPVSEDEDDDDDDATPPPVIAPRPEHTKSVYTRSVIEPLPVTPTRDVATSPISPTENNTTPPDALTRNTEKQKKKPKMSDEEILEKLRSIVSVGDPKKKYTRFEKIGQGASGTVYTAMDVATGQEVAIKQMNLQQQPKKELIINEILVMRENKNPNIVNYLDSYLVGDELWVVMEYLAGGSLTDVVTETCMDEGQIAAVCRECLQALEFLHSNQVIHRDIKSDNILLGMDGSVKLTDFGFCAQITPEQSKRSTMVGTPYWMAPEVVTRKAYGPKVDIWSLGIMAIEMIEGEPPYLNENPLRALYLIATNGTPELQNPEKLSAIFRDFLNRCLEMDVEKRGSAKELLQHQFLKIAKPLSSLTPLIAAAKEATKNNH

[25] = target: Proto-oncogene tyrosine-protein kinase receptor Ret (Homo sapiens, UniProt P07949); test: Binding affinity to human RET (E713 to D1014 residues) expressed in bacterial expression system by KINOMEscan assay
[26] = target: Serine/threonine-protein kinase 32C (Homo sapiens, UniProt Q86UX6); test: Binding affinity to human YANK3 (M68 to G486 residues) expressed in bacterial expression system by KINOMEscan assay
Serine/threonine-protein kinase 32C, sequence (Q86UX6 whole entry, the tested form may be a part): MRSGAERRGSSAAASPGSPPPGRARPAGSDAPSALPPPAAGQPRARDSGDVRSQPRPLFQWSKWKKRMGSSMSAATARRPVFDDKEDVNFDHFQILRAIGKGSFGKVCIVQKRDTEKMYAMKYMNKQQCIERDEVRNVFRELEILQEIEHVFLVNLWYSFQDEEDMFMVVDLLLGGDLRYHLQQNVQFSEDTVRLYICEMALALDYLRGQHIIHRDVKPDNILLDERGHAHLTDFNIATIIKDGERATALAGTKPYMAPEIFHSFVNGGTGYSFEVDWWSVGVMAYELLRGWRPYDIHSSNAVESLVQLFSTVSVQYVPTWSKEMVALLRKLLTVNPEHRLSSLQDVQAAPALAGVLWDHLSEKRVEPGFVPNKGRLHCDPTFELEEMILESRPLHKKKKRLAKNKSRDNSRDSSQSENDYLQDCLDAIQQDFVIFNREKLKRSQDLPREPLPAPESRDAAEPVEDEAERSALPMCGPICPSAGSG

`CC(C)CN(C(=O)c1cccnc1)c1c2ccccc2c(=O)n2c1[nH]c1ccccc12` gave a GI50 (SW-620 [1]) of 23.8 µM, an Activity (SW-620 [2]) of 43.71% and an Activity (SW-620 [3]) of 14.72%. The Activity (SW-620 [4]) was 46.19%, the Activity (SW-620 [5]) was 31.67% and the Activity (SW-620 [6]) was “Dose-dependent effect”. For the same molecule, the Activity (HT-29 [7]) was “Dose-dependent effect”, the Activity (HT-29 [8]) was 8% and the Activity (SW-620 [9]) was 0.6%. For the same molecule, the Activity (SW-620 [10]) was “Dose-dependent effect”, the Activity [11] was 98% and the Activity [12] was 100%. For the same molecule, the Activity [13] was 95%, the Activity [14] was 82% and the Activity [15] was 98%. It also gave an Activity [16] of 86%, an Activity [17] of 88% and a Kd [18] of at least 5 µM. It also gave a Kd [19] of at least 5 µM, a Kd [20] of at least 5 µM and a Kd (Insulin receptor) of at least 5 µM. It also gave a Kd [21] of at least 5 µM, a Kd [22] of at least 5 µM and a Kd [23] of at least 5 µM. It also gave a Kd [24] of at least 5 µM, a Kd [25] of at least 5 µM and a Kd [26] of at least 5 µM.
